Source: ChEMBL document CHEMBL4373711, “Development of 3,5-Dinitrophenyl-Containing 1,2,4-Triazoles and Their Trifluoromethyl Analogues as Highly Efficient Antitubercular Agents Inhibiting Decaprenylphosphoryl-β-d-ribofuranose 2'-Oxidase” (J Med Chem, 2019)
Calls of active or inactive are those of the source.

Key:
[1] = tested on: Mycobacterium tuberculosis; experiment: Antimycobacterial activity against Mycobacterium tuberculosis H37Rv CNCTC My 331/88 after 14 days; type: functional; settings: H37Rv CNCTC My 331/88, 336 h
Outline: (§1)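 M. tuberculosis strains (H37Rv and clinical MDR/XDR isolates) tested by microdilution in Šula's semisynthetic medium. Compounds were dissolved in DMSO and tested at 32 to 0.03 µM in twofold steps. Inoculum was a 1.0 McFarland suspension diluted 10-3. Plates were incubated at 37 °C and read at 14 and 21 days.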

[2] = tested on: Mycobacterium tuberculosis; experiment: Antimycobacterial activity against Mycobacterium tuberculosis H37Rv CNCTC My 331/88 after 21 days; type: functional; settings: H37Rv CNCTC My 331/88, 504 h; outline: as §1
Mycobacterium avium [3] = experiment: Antimycobacterial activity against Mycobacterium avium CNCTC My 330/88 after 14 days; type: functional; settings: CNCTC My 330/88, 336 h
Outline: (§2)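 M. avium was tested by microdilution in Šula's semisynthetic medium, with compounds dissolved in DMSO and serially diluted from 1000 down to 1. Inoculum was a 1.0 McFarland suspension diluted 10-5. Plates were incubated at 37 °C and read at 14 and 21 days. […] Isoniazid and rifampicin served as standards.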

Mycobacterium avium [4] = experiment: Antimycobacterial activity against Mycobacterium avium CNCTC My 330/88 after 21 days; type: functional; settings: CNCTC My 330/88, 504 h; outline: as §2
Mycobacterium kansasii [5] = experiment: Antimycobacterial activity against Mycobacterium kansasii CNCTC My 235/80 after 7 days; type: functional; settings: CNCTC My 235/80, 168 h
Outline: (§3)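 Microdilution in Šula's semisynthetic medium; compounds in DMSO at 32–0.03 µM. Inoculum from 1.0 McFarland suspension diluted 10-4. […] Isoniazid and rifampicin as reference drugs.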

Mycobacterium kansasii [6] = experiment: Antimycobacterial activity against Mycobacterium kansasii CNCTC My 235/80 after 14 days; type: functional; settings: CNCTC My 235/80, 336 h; outline: as §3
Mycobacterium kansasii [7] = experiment: Antimycobacterial activity against Mycobacterium kansasii CNCTC My 235/80 after 21 days; type: functional; settings: CNCTC My 235/80, 504 h; outline: as §3
Mycobacterium kansasii [8] = experiment: Antimycobacterial activity against Mycobacterium kansasii 6509/96 after 7 days; type: functional; settings: 6509/96, 168 h; outline: as §3
Mycobacterium kansasii [9] = experiment: Antimycobacterial activity against Mycobacterium kansasii 6509/96 after 14 days; type: functional; settings: 6509/96, 336 h; outline: as §3
Mycobacterium kansasii [10] = experiment: Antimycobacterial activity against Mycobacterium kansasii 6509/96 after 21 days; type: functional; settings: 6509/96, 504 h; outline: as §3
[11] = tested on: Mycobacterium tuberculosis; experiment: Antimycobacterial activity against XDR Mycobacterium tuberculosis Praha 131 after 14 days; type: functional; settings: Praha 131, 336 h; outline: as §1
[12] = tested on: Mycobacterium tuberculosis; experiment: Antimycobacterial activity against XDR Mycobacterium tuberculosis Praha 131 after 21 days; type: functional; settings: Praha 131, 504 h; outline: as §1
Staphylococcus aureus [13] = experiment: Antibacterial activity against Staphylococcus aureus subsp. aureus ATCC 29213 CCM 4223 at highest concentration measured after 24 to 48 hrs by alamar blue dye based broth microdilution assay; type: functional, organism-based
Staphylococcus aureus [14] = experiment: Antibacterial activity against methicillin-resistant Staphylococcus aureus subsp. aureus ATCC 43300 CCM 4750 at highest concentration measured after 24 to 48 hrs by alamar blue dye based broth microdilution assay; type: functional, organism-based
[15] = tested on: Staphylococcus epidermidis; experiment: Antibacterial activity against Staphylococcus epidermidis at highest concentration measured after 24 to 48 hrs by alamar blue dye based broth microdilution assay; type: functional, organism-based
Enterococcus faecalis = experiment: Antibacterial activity against Enterococcus faecalis ATCC 29212 CCM 4224 at highest concentration measured after 24 to 48 hrs by alamar blue dye based broth microdilution assay; type: functional, organism-based
Escherichia coli = experiment: Antibacterial activity against Escherichia coli ATCC 25922 CCM 3954 at highest concentration measured after 24 to 48 hrs by alamar blue dye based broth microdilution assay; type: functional, organism-based
Klebsiella pneumoniae = experiment: Antibacterial activity against Klebsiella pneumoniae at highest concentration measured after 24 to 48 hrs by alamar blue dye based broth microdilution assay; type: functional, organism-based
Serratia marcescens = experiment: Antibacterial activity against Serratia marcescens at highest concentration measured after 24 to 48 hrs by alamar blue dye based broth microdilution assay; type: functional, organism-based
Pseudomonas aeruginosa = experiment: Antibacterial activity against Pseudomonas aeruginosa ATCC 27853 CCM 3955 at highest concentration measured after 24 to 48 hrs by alamar blue dye based broth microdilution assay; type: functional, organism-based
Candida albicans = experiment: Antifungal activity against Candida albicans ATCC 24433 CCM 8320 at highest concentration measured after 24 to 48 hrs by alamar blue dye based broth microdilution assay; type: functional, organism-based
Pichia kudriavzevii = experiment: Antifungal activity against Candida krusei ATCC 6258 CCM8271 at highest concentration measured after 24 to 48 hrs by alamar blue dye based broth microdilution assay; type: functional, organism-based
Candida parapsilosis = experiment: Antifungal activity against Candida parapsilosis ATCC 22019 CCM 8260 at highest concentration measured after 24 to 48 hrs by alamar blue dye based broth microdilution assay; type: functional, organism-based
Candida tropicalis = experiment: Antifungal activity against Candida tropicalis ATCC 750 CCM 8264 at highest concentration measured after 24 to 48 hrs by alamar blue dye based broth microdilution assay; type: functional, organism-based
Aspergillus fumigatus = experiment: Antifungal activity against Aspergillus fumigatus ATCC 204305 at highest concentration measured after 24 to 48 hrs by alamar blue dye based broth microdilution assay; type: functional, organism-based
Aspergillus flavus = experiment: Antifungal activity against Aspergillus flavus CCM 8363 at highest concentration measured after 24 to 48 hrs by alamar blue dye based broth microdilution assay; type: functional, organism-based
Lichtheimia corymbifera = experiment: Antifungal activity against Lichtheimia corymbifera CCM 8077 at highest concentration measured after 24 to 48 hrs by alamar blue dye based broth microdilution assay; type: functional, organism-based
[16] = tested on: Trichophyton interdigitale; experiment: Antifungal activity against Trichophyton interdigitale ATCC 9533 CCM 8377 at highest concentration measured after 72 to 120 hrs by alamar blue dye based broth microdilution assay; type: functional
HepG2 = experiment: Cytotoxicity against human HepG2 cells assessed as reduction in cell viability after 48 hrs by CellTiter 96 aqueous one solution assay; type: cell-based; settings: HepG2, 48 h
[17] = Cytotoxicity against human HepG2 cells assessed as cell viability at 30 uM after 48 hrs by CellTiter 96 aqueous one solution assay relative to control; type: cell-based; settings: read-out: Activity
Outline: (§4)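 HepG2 (DMEM, 10% FBS, 1 mM pyruvate) or A431 (DMEM, 10% FBS) seeded 10,000 cells/well, 24 h at 37 °C, 5% CO2, then 30 µM compound for 48 h. MTS reagent 60 min, absorbance 490 nm, background subtracted; 0.1% DMSO vehicle = 100%, 10% SDS = 0% viability.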

A-431 = experiment: Cytotoxicity against human A431 cells assessed as reduction in cell viability after 48 hrs by CellTiter 96 aqueous one solution assay; type: cell-based; settings: A-431, 48 h
[18] = Cytotoxicity against human A431 cells assessed as cell viability at 30 uM after 48 hrs by CellTiter 96 aqueous one solution assay relative to control; type: cell-based, A-431; settings: read-out: Activity; outline: as §4

CCCSc1nnc(-c2cc([N+](=O)[O-])cc([N+](=O)[O-])c2)n1Cc1ccccc1
123%: viability at 48 h, 30 µM [18]
0.25 µM: MIC99 (Mycobacterium kansasii [6]) | MIC99 (Mycobacterium kansasii [7]) | MIC99 (Mycobacterium kansasii [8]) | MIC99 (Mycobacterium kansasii [9])
90%: viability at 48 h, 30 µM [17]
0.5 µM: MIC99 (Mycobacterium kansasii [10])
250 µM: MIC99 (Mycobacterium avium [3]) | MIC99 (Mycobacterium avium [4])
0.06 µM: MIC99 [1]
> 30 µM: IC50 (HepG2) | IC50 (A-431)
inactive: Activity (Staphylococcus aureus [13]) | Activity (Staphylococcus aureus [14]) | Activity [15] | Activity (Enterococcus faecalis) | Activity (Escherichia coli) | Activity (Klebsiella pneumoniae) | Activity (Serratia marcescens) | Activity (Pseudomonas aeruginosa) | Activity (Candida albicans) | Activity (Pichia kudriavzevii) | Activity (Candida parapsilosis) | Activity (Candida tropicalis) | Activity (Aspergillus fumigatus) | Activity (Aspergillus flavus) | Activity (Lichtheimia corymbifera) | Activity [16]
0.125 µM: MIC99 [2] | MIC99 (Mycobacterium kansasii [5]) | MIC99 [11] | MIC99 [12]

CCCCCCCCSc1nnc(-c2cc([N+](=O)[O-])cc([N+](=O)[O-])c2)n1Cc1ccccc1
0.06 µM: MIC99 [1] | MIC99 (Mycobacterium kansasii [5]) | MIC99 (Mycobacterium kansasii [6]) | MIC99 (Mycobacterium kansasii [8]) | MIC99 (Mycobacterium kansasii [9])
250 µM: MIC99 (Mycobacterium avium [3]) | MIC99 (Mycobacterium avium [4])
0.125 µM: MIC99 [2] | MIC99 (Mycobacterium kansasii [7]) | MIC99 (Mycobacterium kansasii [10]) | MIC99 [11]
99%: viability at 48 h, 30 µM [17]
inactive: Activity (Staphylococcus aureus [13]) | Activity (Staphylococcus aureus [14]) | Activity [15] | Activity (Enterococcus faecalis) | Activity (Escherichia coli) | Activity (Klebsiella pneumoniae) | Activity (Serratia marcescens) | Activity (Pseudomonas aeruginosa) | Activity (Candida albicans) | Activity (Pichia kudriavzevii) | Activity (Candida parapsilosis) | Activity (Candida tropicalis) | Activity (Aspergillus fumigatus) | Activity (Aspergillus flavus) | Activity (Lichtheimia corymbifera) | Activity [16]
131%: viability at 48 h, 30 µM [18]
0.25 µM: MIC99 [12]
> 30 µM: IC50 (HepG2) | IC50 (A-431)

Cn1c(SCc2ccccc2)nnc1-c1cc([N+](=O)[O-])cc([N+](=O)[O-])c1
0.06 µM: MIC99 (Mycobacterium kansasii [8])
0.125 µM: MIC99 (Mycobacterium kansasii [9])
> 30 µM: IC50 (HepG2) | IC50 (A-431)
inactive: Activity (Staphylococcus aureus [13]) | Activity (Staphylococcus aureus [14]) | Activity [15] | Activity (Enterococcus faecalis) | Activity (Escherichia coli) | Activity (Klebsiella pneumoniae) | Activity (Serratia marcescens) | Activity (Pseudomonas aeruginosa) | Activity (Candida albicans) | Activity (Pichia kudriavzevii) | Activity (Candida parapsilosis) | Activity (Candida tropicalis) | Activity (Aspergillus fumigatus) | Activity (Aspergillus flavus) | Activity (Lichtheimia corymbifera) | Activity [16]
161%: viability at 48 h, 30 µM [17]
16 µM: MIC99 (Mycobacterium avium [3]) | MIC99 (Mycobacterium avium [4])
0.03 µM: MIC99 [1] | MIC99 [2] | MIC99 [11] | MIC99 [12]
0.25 µM: MIC99 (Mycobacterium kansasii [5]) | MIC99 (Mycobacterium kansasii [6]) | MIC99 (Mycobacterium kansasii [7]) | MIC99 (Mycobacterium kansasii [10])
108%: viability at 48 h, 30 µM [18]

O=[N+]([O-])c1cc(-c2nnc(SCc3ccc(Br)cc3)n2Cc2ccccc2)cc([N+](=O)[O-])c1
inactive: Activity (Staphylococcus aureus [13]) | Activity (Staphylococcus aureus [14]) | Activity [15] | Activity (Enterococcus faecalis) | Activity (Escherichia coli) | Activity (Klebsiella pneumoniae) | Activity (Serratia marcescens) | Activity (Pseudomonas aeruginosa) | Activity (Candida albicans) | Activity (Pichia kudriavzevii) | Activity (Candida parapsilosis) | Activity (Candida tropicalis) | Activity (Aspergillus fumigatus) | Activity (Aspergillus flavus) | Activity (Lichtheimia corymbifera) | Activity [16]
0.25 µM: MIC99 [2] | MIC99 (Mycobacterium kansasii [6]) | MIC99 (Mycobacterium kansasii [7]) | MIC99 (Mycobacterium kansasii [10]) | MIC99 [12]
104%: viability at 48 h, 30 µM [17]
> 30 µM: IC50 (HepG2) | IC50 (A-431)
62 µM: MIC99 (Mycobacterium avium [3]) | MIC99 (Mycobacterium avium [4])
110%: viability at 48 h, 30 µM [18]
0.125 µM: MIC99 [1] | MIC99 (Mycobacterium kansasii [5]) | MIC99 (Mycobacterium kansasii [8]) | MIC99 (Mycobacterium kansasii [9]) | MIC99 [11]
